Measured values reported in ChEMBL document CHEMBL4673287, “Synthesis and biological evaluation of novel antipsychotic trans-4-(2-(1,2,4,5-tetrahydro-3H-benzo[d]azepin-3-yl)ethyl)cyclohexan-1-amine derivatives targeting dopamine/serotonin receptor subtypes” (Bioorg Med Chem Lett, 2021).

Key:
[1] = biological target: T1, Adrenergic receptor alpha-1 (Homo sapiens, UniProt P35348+P25100+P35368); test: Binding affinity to adrenergic alpha1 receptor (unknown origin); assay type: protein assay
T1 sequence (P35348 whole entry): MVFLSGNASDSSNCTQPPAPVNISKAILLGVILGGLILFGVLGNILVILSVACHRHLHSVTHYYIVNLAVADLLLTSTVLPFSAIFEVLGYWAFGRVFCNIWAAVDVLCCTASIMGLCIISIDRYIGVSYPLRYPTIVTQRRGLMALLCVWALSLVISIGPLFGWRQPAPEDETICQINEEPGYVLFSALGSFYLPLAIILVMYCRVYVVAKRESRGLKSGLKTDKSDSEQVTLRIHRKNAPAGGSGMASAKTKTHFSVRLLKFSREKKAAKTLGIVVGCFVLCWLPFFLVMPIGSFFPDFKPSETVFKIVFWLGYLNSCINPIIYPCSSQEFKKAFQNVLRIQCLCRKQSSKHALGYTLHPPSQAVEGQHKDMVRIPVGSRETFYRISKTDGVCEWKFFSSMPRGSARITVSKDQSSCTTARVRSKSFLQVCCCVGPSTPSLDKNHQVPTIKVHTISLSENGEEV
T1 sequence (P25100 whole entry): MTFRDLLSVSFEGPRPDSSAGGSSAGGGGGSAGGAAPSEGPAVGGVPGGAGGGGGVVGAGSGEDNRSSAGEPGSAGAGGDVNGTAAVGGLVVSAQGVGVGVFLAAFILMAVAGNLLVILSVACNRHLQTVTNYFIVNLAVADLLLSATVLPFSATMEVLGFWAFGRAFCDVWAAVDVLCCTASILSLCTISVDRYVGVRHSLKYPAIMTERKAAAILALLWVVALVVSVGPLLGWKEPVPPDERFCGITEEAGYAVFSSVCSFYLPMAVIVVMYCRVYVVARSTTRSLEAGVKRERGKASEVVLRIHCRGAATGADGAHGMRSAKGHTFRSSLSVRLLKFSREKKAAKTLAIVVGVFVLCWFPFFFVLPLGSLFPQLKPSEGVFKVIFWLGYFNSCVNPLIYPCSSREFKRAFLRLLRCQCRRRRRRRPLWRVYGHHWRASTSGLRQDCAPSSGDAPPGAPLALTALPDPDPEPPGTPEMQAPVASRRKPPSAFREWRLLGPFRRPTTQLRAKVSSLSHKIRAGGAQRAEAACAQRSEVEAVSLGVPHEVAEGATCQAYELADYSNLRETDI
T1 sequence (P35368 whole entry): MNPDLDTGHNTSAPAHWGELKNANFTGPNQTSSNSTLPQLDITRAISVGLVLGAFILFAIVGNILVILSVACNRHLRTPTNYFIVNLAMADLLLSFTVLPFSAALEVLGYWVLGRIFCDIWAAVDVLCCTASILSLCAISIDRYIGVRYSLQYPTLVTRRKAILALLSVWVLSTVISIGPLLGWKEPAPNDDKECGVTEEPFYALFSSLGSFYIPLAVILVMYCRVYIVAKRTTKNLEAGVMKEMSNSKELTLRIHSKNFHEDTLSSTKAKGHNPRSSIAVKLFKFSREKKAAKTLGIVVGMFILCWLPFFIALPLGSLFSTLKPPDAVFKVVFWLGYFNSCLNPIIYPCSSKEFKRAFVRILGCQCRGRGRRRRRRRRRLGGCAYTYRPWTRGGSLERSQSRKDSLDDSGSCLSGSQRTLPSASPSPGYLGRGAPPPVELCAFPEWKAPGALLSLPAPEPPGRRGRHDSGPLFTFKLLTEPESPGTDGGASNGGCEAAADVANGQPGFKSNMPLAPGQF

Rattus norvegicus = test: Antipsychotic activity in orally dosed Sprague-Dawley rat assessed as inhibition of PCP-induced hyperactivity administered 20 mins before PCP stimulation and measured after 1 hr; assay type: functional, organism-based; conditions: dose 1-10 mg/kg, time 80.0 min
In short: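 Male Sprague-Dawley rats dosed orally 20 min before PCP (5 mg/kg) injection. Locomotor activity recorded for 1 h after PCP, read as total travel distance. Mean ± standard error of the mean, n = 8-10 per group.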

[2] = biological target: T2, Adrenergic receptor alpha-1 (Rattus norvegicus, UniProt P15823+P23944+P43140); test: Displacement of [3H]-prazosin from adrenergic alpha1 in rat cerebral cortex; assay type: tissue-based
T2 sequence (P15823 whole entry): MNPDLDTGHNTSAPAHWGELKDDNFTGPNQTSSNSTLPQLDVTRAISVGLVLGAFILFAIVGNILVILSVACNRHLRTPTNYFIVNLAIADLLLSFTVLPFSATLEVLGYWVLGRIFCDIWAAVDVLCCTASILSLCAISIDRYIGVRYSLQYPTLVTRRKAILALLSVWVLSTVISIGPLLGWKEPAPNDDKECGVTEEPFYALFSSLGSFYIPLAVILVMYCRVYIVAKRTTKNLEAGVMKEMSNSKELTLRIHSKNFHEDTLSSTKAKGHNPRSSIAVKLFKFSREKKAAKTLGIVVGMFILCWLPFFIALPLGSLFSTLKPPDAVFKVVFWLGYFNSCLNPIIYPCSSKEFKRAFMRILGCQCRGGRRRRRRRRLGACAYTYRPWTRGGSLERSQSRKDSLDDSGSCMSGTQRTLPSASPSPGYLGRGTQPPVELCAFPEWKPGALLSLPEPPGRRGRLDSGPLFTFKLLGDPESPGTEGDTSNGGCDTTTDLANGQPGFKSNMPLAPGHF
T2 sequence (P23944 whole entry): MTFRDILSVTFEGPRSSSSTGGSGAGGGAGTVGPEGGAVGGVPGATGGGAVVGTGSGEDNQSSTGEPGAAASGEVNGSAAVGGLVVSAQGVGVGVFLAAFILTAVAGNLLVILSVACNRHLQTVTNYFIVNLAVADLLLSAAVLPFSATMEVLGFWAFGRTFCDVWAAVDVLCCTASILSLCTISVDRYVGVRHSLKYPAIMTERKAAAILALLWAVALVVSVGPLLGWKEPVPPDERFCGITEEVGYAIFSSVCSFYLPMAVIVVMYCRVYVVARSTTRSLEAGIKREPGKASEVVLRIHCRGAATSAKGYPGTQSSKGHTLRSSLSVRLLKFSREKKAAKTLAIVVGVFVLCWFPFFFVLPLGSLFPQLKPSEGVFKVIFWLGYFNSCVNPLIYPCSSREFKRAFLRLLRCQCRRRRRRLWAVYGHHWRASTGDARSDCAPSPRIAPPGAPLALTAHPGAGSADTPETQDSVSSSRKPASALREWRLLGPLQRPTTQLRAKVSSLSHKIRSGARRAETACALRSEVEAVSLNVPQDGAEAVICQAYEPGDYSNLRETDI
T2 sequence (P43140 whole entry): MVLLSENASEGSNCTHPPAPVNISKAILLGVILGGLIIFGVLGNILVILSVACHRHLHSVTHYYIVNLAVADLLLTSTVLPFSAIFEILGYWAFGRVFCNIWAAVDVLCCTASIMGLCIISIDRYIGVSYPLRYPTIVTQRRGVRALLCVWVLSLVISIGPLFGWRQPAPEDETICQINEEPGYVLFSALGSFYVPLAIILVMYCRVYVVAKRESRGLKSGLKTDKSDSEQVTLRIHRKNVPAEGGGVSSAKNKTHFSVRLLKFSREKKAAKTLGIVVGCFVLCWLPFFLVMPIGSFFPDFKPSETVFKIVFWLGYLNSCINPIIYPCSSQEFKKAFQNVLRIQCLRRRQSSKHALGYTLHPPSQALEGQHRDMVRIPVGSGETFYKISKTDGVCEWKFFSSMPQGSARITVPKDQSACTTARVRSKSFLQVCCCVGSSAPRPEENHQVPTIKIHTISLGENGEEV
In short: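 Eight-concentration displacement curves, two independent experiments in duplicate, value is the mean Ki.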

SMILES | Ki [1] [nM] | Activity (Rattus norvegicus) | Ki [2] [nM]
CN1CC2c3ccccc3Oc3ccc(Cl)cc3C2C1 (stereo not drawn) [ASENAPINE] | 1.2 |  | 
CN(C)C(=O)N[C@H]1CC[C@H](CCN2CCN(c3cccc(Cl)c3Cl)CC2)CC1 [CARIPRAZINE] |  | Dose-dependent effect | 155
